Experimental data: the M2OR odorant receptor database

molecular target: T1, OR1A2 (Homo sapiens) (UniProt Q9Y585); settings: stereoisomer not certain
T1 sequence (whole entry): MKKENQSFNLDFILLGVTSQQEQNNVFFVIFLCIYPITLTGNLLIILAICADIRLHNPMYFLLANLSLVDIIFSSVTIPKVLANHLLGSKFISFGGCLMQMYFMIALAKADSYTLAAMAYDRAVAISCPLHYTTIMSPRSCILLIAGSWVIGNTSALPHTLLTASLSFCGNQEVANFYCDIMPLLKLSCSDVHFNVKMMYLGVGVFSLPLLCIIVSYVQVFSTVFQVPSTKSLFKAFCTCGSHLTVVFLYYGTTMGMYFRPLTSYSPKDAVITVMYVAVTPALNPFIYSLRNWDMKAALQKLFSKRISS
How it was run: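 Whether a receptor–molecule pair is responsive (active) rests on the original authors' judgment that its measured signal was statistically different from baseline. Pairs without that judgment are non-responsive (inactive). Sources used varied assay methods, commonly transient luciferase assays in mammalian cell lines.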

Compound	odorant receptor agonist call;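 also: active if original authors judged signal statistically different from baseline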
CC(=O)CCc1ccc(O)cc1	inactive
C=CC(=O)CC	inactive
C=C(C)C1CC=C(C)C(O)C1 (stereo not drawn)	active
CCCCCCCC=CC=CC=O	inactive
CCC=CCCCCCC=O	active
C=C(C)C1CC=C(C)CC1 (stereo not drawn)	active
CN(C)C	inactive
CC(C)C12CCC(C)(CC1)O2	inactive
CSCCCO	inactive
CSCCC=O	inactive
C=CC(=O)CCCCC	active
CC1CCC(C(C)C)C(=O)C1 (stereo not drawn)	inactive
Cc1cnccn1	inactive
CCCCS	inactive
CCCCCC=O	inactive
CC(CC=O)CCCC(C)(C)O (stereo not drawn)	active
CC(=O)OCCC(C)C	inactive
CC(C)=CCCC(C)CC(=O)O (stereo not drawn)	inactive
CCCCCCCCO	active
CCc1cnccn1	inactive
CC(=O)C=CC1=C(C)CCCC1(C)C	active
CCCCCCC=CC=O	inactive
CCCCCCCO	inactive
COc1ccccc1	inactive
CCCCCC=CC=CC=O	active
CCCCCCCCC(=O)O	inactive
CC1(C)C2CC=C(C=O)C1C2 (stereo not drawn)	inactive
CCCCCCCC(=O)[O-].[H+]	inactive
